Assay [1] has as its system Mycobacterium tuberculosis. Kind of assay: Antimycobacterial activity against dormant stage of Mycobacterium tuberculosis H37Ra ATCC 25177 at 3 to 30 ug/ml by XRMA relative to control. The format is functional. The gist of the method: (§1)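 Mtb H37Ra, from a -80 °C stock subcultured once in liquid medium, grown in M. pheli minimal medium (KH2PO4, trisodium citrate, MgSO4, asparagine, glycerol; pH 6.6) in 96-well plates. Primary screen at 30, 10 and 3 µg/mL. XTT reduction menadione read-out at 470 nm against cell-free blank. % inhibition = (control − compound)/(control − blank) × 100, with DMSO-vehicle wells as 100% growth. Duplicates.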

Assay [2] has as its system Mycobacterium tuberculosis. Kind of assay: Antimycobacterial activity against active stage of Mycobacterium tuberculosis H37Ra ATCC 25177 at 3 to 30 ug/ml by XRMA relative to control. Type of assay: functional. The gist of the method:
as §1

The subject of another assay is Staphylococcus aureus. The assay is described as follows: Antibacterial activity against Staphylococcus aureus NCIM 2010 at 3 ug/ml after 8 hrs relative to control. Type of assay: functional. The gist of the method: (§2)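 Cultures grown to OD600 of 1, then set at 0.1 OD600 and exposed to compound at 3 µg/mL for 8 h at 37 °C. Ampicillin was the positive control. Activity is reported as % inhibition.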

Assay [3] concerns Mycobacterium tuberculosis. The assay is described as follows: Antimycobacterial activity against active stage of Mycobacterium tuberculosis H37Ra ATCC 25177 by XRMA. Type of assay: functional, organism-based. In outline:
(§3)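 Mtb H37Ra in M. pheli medium (pH 6.6) in 96-well plates. XTT reduction menadione read-out at 470 nm, with DMSO vehicle as 100% growth. MIC derived from the dose-response curve. Duplicates, average ± standard deviation.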

In assay [4] the test system is Mycobacterium tuberculosis. Kind of assay: Antimycobacterial activity against dormant stage of Mycobacterium tuberculosis H37Ra ATCC 25177 by XRMA. Type of assay: functional, organism-based. In outline: as §3
The next assay concerns Bacillus subtilis. The assay is described as follows: Antibacterial activity against Bacillus subtilis NCIM 2079 at 3 ug/ml after 8 hrs relative to control. The format is functional. The gist of the method: as §2

Converted amounts (≈) assume the structure as drawn. The source made the active and inactive calls. No cut-off for these calls is given here. Some results are limits rather than exact numbers.

As for `c1ccc(-n2cc(C(c3c[nH]c4ccccc34)c3c[nH]c4ccccc34)nn2)cc1`, the outcome in assay [1] and in assay [2] was Active.
Turning to `Clc1ccc(-n2cc(C(c3c[nH]c4ccccc34)c3c[nH]c4ccccc34)nn2)cc1`, the outcome in assay [1] and in assay [2] was Active.
`Cc1ccc(-n2cc(C(c3c[nH]c4ccccc34)c3c[nH]c4ccccc34)nn2)cc1`: the outcome in assay [1] and in assay [2] was Active.
In the case of `Clc1cccc(-n2cc(C(c3c[nH]c4ccc(Br)cc34)c3c[nH]c4ccc(Br)cc34)nn2)c1`, the Activity in the assay on Staphylococcus aureus is given as 71.77%; in assay [1] it was above 87.18%; in assay [2], above 87.18%. For the same compound, the IC50 came out at 0.22 µg/mL (≈ 0.378 µM) in assay [3] and 0.12 µg/mL (≈ 0.206 µM) in assay [4]. For the same compound, the 90% effect concentration (IC90) in assay [3] worked out at 13.5 µg/mL (≈ 23.2 µM); in assay [4], 9.84 µg/mL (≈ 16.9 µM).
For `Brc1ccc2[nH]cc(C(c3cn(-c4ccccc4)nn3)c3c[nH]c4ccc(Br)cc34)c2c1`, the Activity is above 70% in the assay on Bacillus subtilis, above 87.18% in assay [1] and above 87.18% in assay [2]. In addition, the half-maximal inhibitory concentration (IC50) in assay [3] amounted to 2.19 µg/mL (≈ 4 µM); in assay [4], 1.55 µg/mL (≈ 2.83 µM). For the same compound, the IC90 in assay [3] turned out to be 30 µg/mL (≈ 54.8 µM); in assay [4], 9.39 µg/mL (≈ 17.2 µM).
As for `O=[N+]([O-])c1ccccc1-n1cc(C(c2c[nH]c3ccccc23)c2c[nH]c3ccccc23)nn1`, the outcome in assay [1] and in assay [2] was Active.
Turning to `Clc1cccc(-n2cc(C(c3c[nH]c4ccccc34)c3c[nH]c4ccccc34)nn2)c1`, the Activity in assay [1] and in assay [2] was above 87.18% in each case. The values for the 50% inhibitory concentration (IC50) in assay [3] and in assay [4] were 2.04 µg/mL (≈ 4.81 µM) and 0.37 µg/mL (≈ 0.873 µM), respectively. For the same compound, the concentration for an effect of 90% (IC90) in assay [3] and in assay [4] was above 30 µg/mL each time.
As to `COc1ccc(-n2cc(C(c3c[nH]c4ccccc34)c3c[nH]c4ccccc34)nn2)cc1`, the result in assay [1] and in assay [2] was Active.
`O=[N+]([O-])c1ccc(-n2cc(C(c3c[nH]c4ccc(Br)cc34)c3c[nH]c4ccc(Br)cc34)nn2)cc1`: the Activity in assay [1] and in assay [2] was above 87.18% in each case. In addition, the IC50 in assay [3] was found to be 14.8 µg/mL (≈ 25 µM); in assay [4], 2.96 µg/mL (≈ 5 µM). The concentration for an effect of 90% (IC90) in assay [3] and in assay [4] was above 30 µg/mL in each case.
`COc1ccccc1-n1cc(C(c2c[nH]c3ccc(Br)cc23)c2c[nH]c3ccc(Br)cc23)nn1`: the result in assay [1] and in assay [2] was Active.
With `CC(=O)Nc1ccc(-n2cc(C(c3c[nH]c4ccc(Br)cc34)c3c[nH]c4ccc(Br)cc34)nn2)cc1`, the Activity in the assay on Bacillus subtilis is reported as above 70%; in assay [1], above 87.18%; in assay [2], above 87.18%. For the same compound, the IC50 was 1.52 µg/mL (≈ 2.52 µM) in assay [3] and 1 µg/mL (≈ 1.65 µM) in assay [4]. Further, the concentration for an effect of 90% (IC90) turned out to be 6.16 µg/mL (≈ 10.2 µM) in assay [3] and 3 µg/mL (≈ 4.96 µM) in assay [4].
As to `COc1ccc(-n2cc(C(c3c[nH]c4ccc(Br)cc34)c3c[nH]c4ccc(Br)cc34)nn2)cc1`, the Activity in assay [1] and in assay [2] was above 88.22% in each case.
Consider `Clc1ccc(-n2cc(C(c3c[nH]c4ccc(Br)cc34)c3c[nH]c4ccc(Br)cc34)nn2)cc1`, for which the Activity in the assay with Bacillus subtilis is reported as above 70%; in assay [1], above 88.22%; in assay [2], above 88.22%.
As for `CC(=O)Nc1ccc(-n2cc(C(c3c[nH]c4ccccc34)c3c[nH]c4ccccc34)nn2)cc1`, the outcome in assay [1] and in assay [2] was Active.
Turning to `Cc1ccc(-n2cc(C(c3c[nH]c4ccc(Br)cc34)c3c[nH]c4ccc(Br)cc34)nn2)cc1`, the outcome in assay [1] and in assay [2] was Active.
As to `COc1ccccc1-n1cc(C(c2c[nH]c3ccccc23)c2c[nH]c3ccccc23)nn1`, the outcome in assay [1] and in assay [2] was Active.
In the case of `O=[N+]([O-])c1ccccc1-n1cc(C(c2c[nH]c3ccc(Br)cc23)c2c[nH]c3ccc(Br)cc23)nn1`, the Activity in assay [1] and in assay [2] was above 87.18% in each case. Also, the IC50 was 2.27 µg/mL (≈ 3.83 µM) in assay [3] and 1 µg/mL (≈ 1.69 µM) in assay [4]. Besides, the IC90 is above 30 µg/mL in assay [3] and 30 µg/mL (≈ 50.7 µM) in assay [4].
`O=[N+]([O-])c1cccc(-n2cc(C(c3c[nH]c4ccc(Br)cc34)c3c[nH]c4ccc(Br)cc34)nn2)c1`: the Activity is on record as above 70% in the assay on Bacillus subtilis, above 87.18% in assay [1] and above 87.18% in assay [2]. Further, the 50% inhibitory concentration (IC50) is 6.25 µg/mL (≈ 10.6 µM) in assay [3] and 2.56 µg/mL (≈ 4.32 µM) in assay [4]. The IC90 in assay [3] and in assay [4] was above 30 µg/mL each time.
On to `CO[C@H]1/C=C/O[C@@]2(C)Oc3c(C)c(O)c4c(O)c(c(/C=N/N5CCN(C)CC5)c(O)c4c3C2=O)NC(=O)/C(C)=C\C=C\[C@H](C)[C@H](O)[C@@H](C)[C@@H](O)[C@@H](C)[C@H](OC(C)=O)[C@@H]1C` [RIFAMPIN], for which, in assay [3], the IC50 was determined as 0.02 µg/mL (≈ 0.0243 µM) and the 90% effect level (IC90) was put at 0.53 µg/mL (≈ 0.644 µM). Moreover, the 90% effect concentration (IC90) in assay [4] worked out at 0.8 µg/mL (≈ 0.972 µM).
On to `O=[N+]([O-])c1ccc(-n2cc(C(c3c[nH]c4ccccc34)c3c[nH]c4ccccc34)nn2)cc1`, for which the outcome in assay [1] and in assay [2] was Active.

Usually IC50 stands for the concentration at which inhibition is half-maximal. Higher therefore signals a need for much substance. What is called IC90 is the point of the concentration-response curve where the effect stands at 90%. Low values mean an effect from little substance, high ones a need for much substance.

Source of the values: ChEMBL document CHEMBL4257499, “Triazole-diindolylmethane conjugates as new antitubercular agents: synthesis, bioevaluation, and molecular docking” (Medchemcomm, 2018).
